Assay results reported in ChEMBL document CHEMBL1811823, “Quinazolinone linked pyrrolo[2,1-c][1,4]benzodiazepine (PBD) conjugates: Design, synthesis and biological evaluation as potential anticancer agents” (2010).
Calls of active or inactive are those of the source. No cut-off for these calls is given here.

Tests used:
[1] = tested on: Nucleic Acid; assay: Binding affinity to calf thymus DNA assessed as change in melting temperature at 20 uM at pH 7 incubated for 18 hrs at 37 degC by thermal denaturation assay; format: nucleic-acid assay; conditions: Bos taurus
Method in brief: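 CT-DNA (100 µM in phosphate) with 20 µM ligand, 1:5 [PBD]/[DNA], in 10 mM sodium phosphate/1 mM Na2EDTA buffer pH 7.00. Ligand added from methanol solution; incubated at 37 °C for 0 or 18 h. A260 monitored while heating 1 °C/min over 40–90 °C. Tm taken from d(A260)/dT maxima; ΔTm = Tm(DNA+PBD) − Tm(DNA alone). Values are means of at least three determinations, corrected for methanol cosolvent.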

[2] = tested on: MCF7; assay: Growth inhibition of human MCF7 cells after 48 hrs by SRB assay; format: functional; conditions: MCF7, 48 h
Method in brief: (§1)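 Cells grown in RPMI 1640 with 10% FBS and 2 mM L-glutamine, plated at densities set by doubling time, pre-incubated 24 h at 37 °C/5% CO2. Drug tested at 0.1, 1, 10 and 100 µM in triplicate wells for 48 h continuous exposure. Cells fixed with cold TCA (final 10%) 60 min at 4 °C, stained with 0.4% SRB, dye eluted in 10 mM Tris. Absorbance read at 540 nm (690 nm reference); percent growth calculated relative to control wells.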

[3] = tested on: ZR-75-1; assay: Growth inhibition of human ZR-75-1 cells after 48 hrs by SRB assay; format: functional; conditions: ZR-75-1, 48 h
Method in brief: (§2)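 SRB assay with 48 h continuous exposure. Cells were grown in RPMI 1640 with 10% FBS and 2 mM L-glutamine and preincubated 24 h at 37 °C, 5% CO2. Compounds were tested at four concentrations (0.1, 1, 10, 100) in triplicate wells. Cells were fixed with cold TCA (10% final) for 60 min at 4 °C, stained 20 min with 0.4% SRB in 1% acetic acid, and the dye eluted with 10 mM Tris. A540 was read against a 690 nm reference. Percent growth is relative to control wells on each plate.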

[4] = tested on: A549; assay: Growth inhibition of human A549 cells after 48 hrs by SRB assay; format: functional; conditions: A549, 48 h; method in brief: as §1
[5] = tested on: HOP-62; assay: Growth inhibition of human HOP62 cells after 48 hrs by SRB assay; format: functional; conditions: HOP-62, 48 h; method in brief: as §1
[6] = tested on: SiHa; assay: Growth inhibition of human SiHa cells after 48 hrs by SRB assay; format: functional; method in brief: as §2
[7] = tested on: COLO 205; assay: Growth inhibition of human COLO205 cells after 48 hrs by SRB assay; format: functional; conditions: COLO 205, 48 h; method in brief: as §1
[8] = tested on: KB; assay: Growth inhibition of human KB cells after 48 hrs by SRB assay; format: functional; method in brief: as §1
[9] = Growth inhibition of human Gurav cells after 48 hrs by SRB assay; format: functional; method in brief: as §1
[10] = Growth inhibition of human DWD cells after 48 hrs by SRB assay; format: functional; method in brief: as §1
[11] = tested on: PC-3; assay: Growth inhibition of human PC3 cells after 48 hrs by SRB assay; format: functional; conditions: PC-3, 48 h; method in brief: as §1
[12] = tested on: A2780; assay: Growth inhibition of human A2780 cells after 48 hrs by SRB assay; format: functional; conditions: A2780, 48 h; method in brief: as §1
[13] = tested on: A-375; assay: Cytotoxicity against human A375 cells assessed as cell viability after 24 hrs by MTT assay; format: functional
Method in brief: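 A375 cells seeded at 10,000/well, incubated overnight, then treated for 24 h. MTT added at 10% of culture volume for 2 h at 37 °C. Formazan dissolved in 20% SDS/50% DMF overnight at 37 °C; absorbance read at 570 nm against a medium blank. Viability expressed as percent of untreated cells.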

[14] = tested on: A-375; assay: Induction of apoptosis in human A375 cells assessed as sub-G1 phase accumulation at 4 uM after 24 hrs by propidium iodide staining based flow cytometry; format: functional
Method in brief: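 A375 cells (5×10^5 per 60 mm dish) were grown 24 h, then treated 24 h at 0–4 µM. Cells were harvested with trypsin-EDTA, fixed in ice-cold 70% ethanol for 30 min at 4 °C, treated with RNase A (1 mg/ml) for 30 min at 37 °C, and stained with propidium iodide. Cell-cycle distribution, including the sub-G1 fraction, was measured by flow cytometry. DMSO-exposed cells were the control.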

[15] = tested on: A-375; assay: Cell cycle arrest in human A375 cells assessed as decrease in G2/M phase at 4 uM after 24 hrs by propidium iodide staining based flow cytometry; format: functional; parameters: scale not given: the % may be the effect or the level left
Method in brief: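 A375 melanoma cells (DMEM, 10% FCS, 37 °C, 5% CO2) seeded at 5×10^5 per dish and grown 24 h, then exposed to 0–4 µM for 24 h. Harvested with trypsin-EDTA, fixed in ice-cold 70% ethanol, RNase A treated (1 mg/ml, 37 °C, 30 min), stained with propidium iodide and analysed by flow cytometry for phase distribution.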

[16] = tested on: A-375; assay: Increase in p53 protein expression in human A375 cells at 4 uM after 24 hrs by Western blot; format: functional, cell-based
Method in brief: (§3)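 A375 cells (DMEM, 10% FCS, 37 °C, 5% CO2) were treated at 4 µM for 24 h. Lysates were loaded at 30 µg protein/lane on 12% SDS-PAGE and transferred to PVDF. Membranes were blocked 2 h in TBST, incubated with primary antibody overnight at 4 °C (p53 1:100, p27 1:500, NF-κB p65 1:500), then HRP secondary 1 h, with chemiluminescent detection. β-actin was the loading control; untreated and DMSO controls were run.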

[17] = tested on: A-375; assay: Increase in p27 protein expression in human A375 cells at 4 uM after 24 hrs by Western blot; format: functional, cell-based; method in brief: as §3
[18] = tested on: A-375; assay: Inhibition of NF-kappaB signaling in human A375 cells at 4 uM after 24 hrs by Western blot; format: cell-based; method in brief: as §3
[19] = tested on: A-375; assay: Increase in cytochrome C release in human A375 cells at 4 uM after 24 hrs by Western blot; format: functional, cell-based
Method in brief: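 Western blot of A375 cell lysates after 24 h exposure at 4 µM, with 30 µg protein/lane on 12% SDS-PAGE and transfer to PVDF. Probed overnight at 4 °C with anti-cytochrome c (1:500), then HRP secondary and chemiluminescence. β-actin was the loading control; untreated and DMSO-only cells served as controls.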

[20] = tested on: A-375; assay: Increase in active caspase-3 protein level in human A375 cells at 4 uM after 24 hrs by Western blot; format: functional, cell-based
Method in brief: (§4)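 A375 cells were exposed 24 h at 4 µM. Lysates (30 µg/lane) were run on 12% SDS-PAGE and transferred to PVDF, then probed overnight at 4 °C with anti-cleaved caspase-3 (1:200, detects 21 kDa) or anti-PARP (1:2000, detects 113 and 85 kDa). HRP secondary and chemiluminescence were used. β-tubulin was the loading control; untreated and DMSO controls were included.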

[21] = tested on: A-375; assay: Increase in active PARP cleavage product (85kDa) level in human A375 cells at 4 uM after 24 hrs by Western blot; format: functional, cell-based; method in brief: as §4
[22] = tested on: A-375; assay: Decrease in Bcl-2 mRNA expression in human A375 cells at 4 uM after 24 hrs by RT-PCR

| Compound | ΔTm [1] [°C] | GI50 [2] [nM] | GI50 [3] [nM] | GI50 [4] [nM] | GI50 [5] [nM] | GI50 [6] [nM] | GI50 [7] [nM] | GI50 [8] [nM] | GI50 [9] [nM] | GI50 [10] [nM] | GI50 [11] [nM] | GI50 [12] [nM] | other results |
| --- | --- | --- | --- | --- | --- | --- | --- | --- | --- | --- | --- | --- | --- |
| COc1cc2c(cc1OCCCCCOc1ccc3nc(C)n(-c4ccc(I)cc4C)c(=O)c3c1)N=C[C@@H]1CCCN1C2=O | 2.1 | 110 | 160 | 160 | 160 | 170 | 160 | 150 | 160 | 130 | 160 | 140 |  |
| COc1cc2c(cc1OCCCCOc1ccc3nc(C)n(-c4ccc(Cl)cc4Cl)c(=O)c3c1)N=C[C@@H]1CCCN1C2=O | 2.3 | 140 | 170 | 180 | 180 | 180 | 170 | 160 | 170 | 150 | 180 | 150 |  |
| COc1ccc(-n2c(C)nc3ccc(OCCCCCOc4cc5c(cc4OC)C(=O)N4CCC[C@H]4C=N5)cc3c2=O)cc1 | 2.2 | < 100 | 150 | 140 | 180 | 180 | 140 | 160 | < 100 | 130 | 170 | 140 |  |
| COc1cc2c(cc1OCCCCOc1ccc(-n3c(C)nc4ccccc4c3=O)cc1)N=C[C@@H]1CCCN1C2=O | 2.1 | 2300 | 170 | 1930 | 1950 | 1900 | 1810 | 1980 | 1950 | 1600 | 170 | 1650 |  |
| COc1cc2c(cc1OCCCCCOc1ccc(-n3c(/C=C/c4ccccc4)nc4ccccc4c3=O)cc1)N=C[C@@H]1CCCN1C2=O | 2 | 2500 | 150 | 26200 | 2310 | 2080 | 2000 | 2150 | 1820 | 170 | 1830 | 150 |  |
| COc1cccc2c1C(=O)c1c(O)c3c(c(O)c1C2=O)C[C@@](O)(C(=O)CO)C[C@@H]3O[C@H]1C[C@H](N)[C@H](O)[C@H](C)O1 [DOXORUBICIN] |  | 170 |  |  | 140 | 170 | 140 | 170 | 170 | 100 |  | 160 |  |
| COc1cc2c(cc1O)N=C[C@@H]1CCCN1C2=O | 0.7 | 170 |  | 160 | 150 | 170 | 110 | 170 | 160 |  | 200 | 140 |  |
| COc1cc2c(cc1OCCCCOc1ccc3nc(C)n(-c4ccc(I)cc4C)c(=O)c3c1)N=C[C@@H]1CCCN1C2=O | 2 | 120 | 160 | 170 | 170 | 180 | 170 | 150 | 170 | 150 | 170 | 150 |  |
| COc1cc2c(cc1OCCCCOc1ccc(-n3c(/C=C/c4ccccc4)nc4ccccc4c3=O)cc1)N=C[C@@H]1CCCN1C2=O | 2.3 |  | 160 | 2390 | 2330 | 2190 | 2230 | 2070 | 1930 | 160 | 1910 | 160 |  |
| COc1cc2c(cc1OCCCCCOc1ccc3nc(C)n(-c4ccc(F)cc4)c(=O)c3c1)N=C[C@@H]1CCCN1C2=O | 2.2 | 150 | 160 | 130 | 180 | 190 | 150 | 150 | 130 | 150 | 170 | 140 |  |
| COc1cc2c(cc1OCCCCCOc1ccc3nc(C)n(-c4ccc(F)c(Cl)c4)c(=O)c3c1)N=C[C@@H]1CCCN1C2=O | 2.3 | < 100 | 150 | 130 | 140 | 170 | 130 | 150 | < 100 | 130 | 170 | 110 | Activity [13]: 58.72%; Activity [14]: 24.1%; Activity [15]: 11.92%; Activity [16]: Active; Activity [17]: Active; inhibition [18]: Active; Activity [19]: Active; Activity [20]: Active; Activity [21]: Active; Decrease in Bcl-2 mRNA expression [22]: Active |
| COc1cc2c(cc1OCCCOc1ccc(-n3c(/C=C/c4ccccc4)nc4ccccc4c3=O)cc1)N=C[C@@H]1CCCN1C2=O | 2 | 2030 | 160 | 1880 | 2150 | 2000 | 2120 | 1780 | 1850 | 140 | 160 | 140 |  |
| COc1cc2c(cc1OCCCOc1ccc(-n3c(C)nc4ccccc4c3=O)cc1)N=C[C@@H]1CCCN1C2=O | 2 | 1830 | 150 | 1480 | 160 | 160 | 140 | 150 | 130 | 110 | 130 | 100 |  |
